Assay results reported in publication PMC3064895 (Cancer Chemotherapy and Pharmacology, 2010).
Several values for one entry are separate records, joined by “and”; a condition that tells them apart may be missing. Identical values can stand only once. Entries after “also recorded” stand apart in the source; their conditions may differ.

What was measured:
Format in all cases: in vivo, patients with advanced cancer
[1] = Safety: adverse events by NCI-CTCAE v3.0
In short: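 Patients with advanced cancer took the oral kinase inhibitor at 400 mg bid, continuously, in 28-day cycles. Safety, including laboratory tests, was checked at screening, at baseline and on day 1 of each cycle. Treatment-emergent AEs were graded by NCI-CTCAE v3.0 for incidence, severity, seriousness and drug relationship, and summarized descriptively for all patients with ≥1 dose.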

[2] = Left ventricular ejection fraction; settings: for Mean (SD) change from baseline in LVEF(%): sorafenib 400 mg bid
[3] = Plasma pharmacokinetics at steady state of sorafenib; settings: for AUC / Cmax: geometric mean (% CV); for AUC: AUC(0–12), n = 14; for Cmax: C max
Efficacy: tumor response = experiment: Efficacy: tumor response
In short: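 Adults with advanced cancer took the oral multitargeted kinase inhibitor at 400 mg bid, continuously, in 28-day cycles until progression or intolerance. Tumors were measured at screening and every 2 cycles and assessed locally by RECIST. Patients with ≥1 dose were included; patients were evaluable if radiologically re-evaluated or if they stopped for death or progression before re-evaluation. Descriptive statistics were used, with Kaplan–Meier for PFS.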

[4] = human, plasma, oral, 400 mg, plasma, Day 1 of cycle 2, sorafenib 400 mg bid
[5] = human, plasma, oral, 400 mg, plasma, Day 1 of cycle 5, sorafenib 400 mg bid
[6] = plasma, Day 1 of cycle 2, sorafenib 400 mg bid
[7] = plasma, Day 1 of cycle 5, sorafenib 400 mg bid

Compound: CNC(=O)c1cc(Oc2ccc(NC(=O)Nc3ccc(Cl)c(C(F)(F)F)c3)cc2)ccn1 [sorafenib]
- Dermal change, drug-related, all grades ([1]; N = 53): 6 (11) n (%)
- Dermatology—other, drug-related, Grade ≥3 ([1]; N = 53): 1 (2) n (%)
- Dermatology—other, drug-related, all grades ([1]; N = 53): 7 (13) n (%)
- Diarrhea, drug-related, Grade ≥3 ([1]; N = 53): 1 (2) n (%)
- Diarrhea, drug-related, all grades ([1]; N = 53): 15 (28) n (%)
- Fatigue, drug-related, Grade ≥3 ([1]; N = 53): 1 (2) n (%)
- Fatigue, drug-related, all grades ([1]; N = 53): 8 (15) n (%)
- Hand-foot skin reaction, drug-related, Grade ≥3 ([1]; N = 53): 6 (11) n (%)
- Hand-foot skin reaction, drug-related, all grades ([1]; N = 53): 16 (30) n (%)
- Hypertension, drug-related, Grade ≥3 ([1]; N = 53): 1 (2) n (%)
- Hypertension, drug-related, all grades ([1]; N = 53): 6 (11) n (%)
- Mucositis, drug-related, Grade ≥3 ([1]; N = 53): 1 (2) n (%)
- Mucositis, drug-related, all grades ([1]; N = 53): 8 (15) n (%)
- Nausea, drug-related, Grade ≥3 ([1]; N = 53): 0 (0) n (%)
- Nausea, drug-related, all grades ([1]; N = 53): 7 (13) n (%)
- Pain, extremity—limb, drug-related, Grade ≥3 ([1]; N = 53): 0 (0) n (%)
- Pain, extremity—limb, drug-related, all grades ([1]; N = 53): 12 (23) n (%)
- Patients discontinued from the study because of AEs ([1]; N = 53): Seven
- Patients with dose reductions ([1]; N = 53): 43.4%
- Patients with dose reductions because of treatment-emergent AEs ([1]; N = 53): 32.1%
- Patients with drug-related treatment-emergent serious AEs ([1]; N = 53): 4%
- Patients with treatment interruptions ([1]; N = 53): 75.5%
- Patients with treatment interruptions because of treatment-emergent AEs ([1]; N = 53): 43.4%
- Rash/desquamation, drug-related, Grade ≥3 ([1]; N = 53): 3 (6) n (%)
- Rash/desquamation, drug-related, all grades ([1]; N = 53): 20 (38) n (%)
- Sensory neuropathy, drug-related, Grade ≥3 ([1]; N = 53): 0 (0) n (%)
- Sensory neuropathy, drug-related, all grades ([1]; N = 53): 7 (13) n (%)
- Any drug-related adverse event, Grade ≥3 ([1]; N = 53, sorafenib 400 mg bid): 16 n (%) and 16 (30) n (%)
- Any drug-related adverse event, all grades ([1]; N = 53, sorafenib 400 mg bid): 43 n (%) and 43 (81) n (%)
- Deaths during the study or within 30 days of the last dose ([1]; all secondary to disease progression, considered unrelated to study drug): Seven
- Discontinuations because of drug-related AEs ([1]; of the patients discontinued because of AEs): 3 patients
- LVEF measurement, individual patient ([2]; RCC patient with diabetes (baseline 67%), Day 1 of cycle 3, MUGA scan): 42.2%
- LVEF measurement, individual patient ([2]; RCC patient with diabetes (baseline 67%), repeat MUGA scan (+16 days)): 50%
- Mean (SD) change from baseline in LVEF(%) ([2]; primary analysis population, Day 1 of cycle 3 (after 2 cycles)): −0.8 (±8.6) LVEF(%) and −0.8 LVEF(%)
- Mean (SD) change from baseline in LVEF(%) ([2]; primary analysis population, Day 1 of cycle 3 (after 2 cycles), listed as Sorafenib): −0.8 (8.6) LVEF(%)
- Mean (SD) change from baseline in LVEF(%) ([2]; primary analysis population, Day 1 of cycle 5 (after 4 cycles)): −1.2 (±7.8) LVEF(%) and −1.2 LVEF(%)
- Mean (SD) change from baseline in LVEF(%) ([2]; primary analysis population, Day 1 of cycle 5 (after 4 cycles), listed as Sorafenib): −1.2 (7.8) LVEF(%)
- Patients with decrease from baseline of ≥10 LVEF(%) ([2]; primary group, after 2 cycles): 12.9% and 13%
- Patients with decrease from baseline of ≥10 LVEF(%) ([2]; primary group, after 4 cycles): 4%
- Mean decline in LVEF(%) ([2]; primary patient group (n = 24), after 4 cycles): 1.2 LVEF(%)
- Mean (SD) change from baseline in LVEF(%) ([2]; secondary analysis population, Day 1 of cycle 3 (after 2 cycles)): −1.0 (8.5) LVEF(%)
- Mean (SD) change from baseline in LVEF(%) ([2]; secondary analysis population, Day 1 of cycle 5 (after 4 cycles)): −1.4 (9.4) LVEF(%)
- Patients with decrease from baseline of ≥10 LVEF(%) ([2]; secondary group, after 2 cycles): 12.0%
- Patients with decrease from baseline of ≥10 LVEF(%) ([2]; secondary group, after 4 cycles): 7.1%
- Mean decline in LVEF(%) ([2]; secondary patient group (n = 14), after 4 cycles): 1.4 LVEF(%)
- Mean decline in LVEF(%) ([2]; secondary patient group (n = 25), after 2 cycles): 1.0 LVEF(%)
- Largest individual decrease in ejection fraction ([2]; single patient without clinical signs of CHF): −24.8 LVEF[%]
- LVEF measurement, individual patient ([2]; thymic cancer patient (baseline 72%), repeat ECHO scan (+3 days)): 60–65%
- Tmax ([3]; human, plasma, oral, 400 mg): 2 h
- AUC [3, 4]: 42800 ng·h/mL
- AUC [3, 5]: 36000 ng·h/mL
- Cmax [3, 4]: 5400 ng/mL
- Cmax [3, 5]: 4300 ng/mL
- AUCnorm, geometric mean (% CV) [3, 6]: 7.5 (48.4) kg h/L
- C max,norm, geometric mean (% CV) [3, 6]: 1.0 (64.9) kg/L
- C trough, geometric mean (% CV) [3, 6]: 4.1 (73.6) mg/L
- C trough,norm, geometric mean (% CV) [3, 6]: 0.7 (85.4) kg/L
- AUCnorm, geometric mean (% CV) [3, 7]: 6.3 (69.8) kg h/L
- C max,norm, geometric mean (% CV) [3, 7]: 0.8 (72.5) kg/L
- C trough, geometric mean (% CV) [3, 7]: 3.2 (73.8) mg/L
- C trough,norm, geometric mean (% CV) [3, 7]: 0.6 (83.8) kg/L
- t max, median (range) [3, 7]: 2.00 (0–8.05) h
- Relationship between PK parameters (AUC(0–12), C max) and cardiovascular safety parameters (QT/QTc, LVEF, BP, HR) ([3]; sorafenib and its main metabolites, any time point, data not shown): No correlation; also recorded: No relationship was observed
- PD as best response (Efficacy: tumor response; 48 patients evaluable for tumor response, RECIST): 27%
- Patients alive (censored) at time of analysis (Efficacy: tumor response; ITT population (n = 53)): 87%
- Patients who had died by the time of analysis (Efficacy: tumor response; ITT population (n = 53)): 13%
- Median PFS (Efficacy: tumor response; ITT population (n = 53), 95% CI 2.8–6.4 months): 4.1 months
- Median overall survival (Efficacy: tumor response; ITT population (n = 53), censored data): not estimable
